{"source": "ChEMBL document CHEMBL4138185", "about": "“Investigation of the Physical and Bioactive Properties of Bromo- and Iodo-Containing Sponge-Derived Compounds Possessing an Oxyphenylethanamine Core” (J Nat Prod, 2017)", "note": "Active and inactive are the calls of the source. No cut-off for these calls is given here."}
{"test_system": "Yersinia pseudotuberculosis", "test": "Growth inhibition of wild-type Yersinia pseudotuberculosis at 60 uM measured at 1 hr interval for 15 hrs", "type": "organism-based", "details": "in vivo", "outline": "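Wild-type Y. pseudotuberculosis grown at room temperature in 2×YT with test agent at 60 μM, kanamycin at 50 μg/mL, or DMSO. Absorbance at 600 nm read every hour over 15 h as the growth measure.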"}
{"smiles": "CCC(=O)N(C)CCc1ccc(OCCCNC(=O)Cc2ccc(O)cc2)c(Br)c1", "growth inhibition (GI)": "Non-Toxic"}
{"smiles": "CCC(=O)N(C)CCc1cc(Br)c(OCCCNC(=O)Cc2ccc(O)cc2)c(I)c1", "growth inhibition (GI)": "Non-Toxic"}
{"smiles": "CCC(=O)N(C)CCc1cc(Br)c(OCCCNC(=O)Cc2ccc(O)cc2)c(Br)c1", "growth inhibition (GI)": "Non-Toxic"}
{"smiles": "CCC(=O)N(C)CCc1ccc(OCCCN(C)C(=O)Cc2ccc(O)cc2)c(Br)c1", "growth inhibition (GI)": "Non-Toxic"}
{"smiles": "CCC(=O)N(C)CCc1ccc(OCCCNC(=O)Cc2ccc(O)cc2)c(I)c1", "growth inhibition (GI)": "Non-Toxic"}
{"smiles": "COc1c(Br)cc(CC(O)C(=O)NCCc2ccc(O)c(I)c2)cc1Br", "note": "(centres undefined)", "growth inhibition (GI)": "Non-Toxic"}
{"smiles": "COc1c(Br)cc(CC(O)C(=O)NCCc2ccc(O)c(Br)c2)cc1Br", "note": "(centres undefined)", "growth inhibition (GI)": "Non-Toxic"}
{"test_system": "Pseudomonas aeruginosa PA103", "test": "Inhibition of Pseudomonas aeruginosa PA103 T3SS-mediated ExoU secretion at 60 uM after 3 hrs under low calcium medium by SDS-PAGE analysis relative to control", "details": "not given"}
{"smiles": "CCC(=O)N(C)CCc1ccc(OCCCNC(=O)Cc2ccc(O)cc2)c(Br)c1", "inhibition": "inactive"}
{"smiles": "CCC(=O)N(C)CCc1cc(Br)c(OCCCNC(=O)Cc2ccc(O)cc2)c(I)c1", "inhibition": "inactive"}
{"smiles": "CCC(=O)N(C)CCc1cc(Br)c(OCCCNC(=O)Cc2ccc(O)cc2)c(Br)c1", "inhibition": "inactive"}
{"smiles": "CCC(=O)N(C)CCc1ccc(OCCCN(C)C(=O)Cc2ccc(O)cc2)c(Br)c1", "inhibition": "inactive"}
{"smiles": "CCC(=O)N(C)CCc1ccc(OCCCNC(=O)Cc2ccc(O)cc2)c(I)c1", "inhibition": "inactive"}
{"smiles": "COc1c(Br)cc(CC(O)C(=O)NCCc2ccc(O)c(I)c2)cc1Br", "note": "(centres undefined)", "inhibition": "inactive"}
{"smiles": "COc1c(Br)cc(CC(O)C(=O)NCCc2ccc(O)c(Br)c2)cc1Br", "note": "(centres undefined)", "inhibition": "inactive"}
{"test_system": "Yersinia pseudotuberculosis", "test": "Inhibition of wild-type Yersinia pseudotuberculosis T3SS-mediated YopE secretion at 30 uM after 2 hrs under low calcium medium by SDS-PAGE analysis relative to control", "details": "not given", "units": {"inhibition": "%"}}
{"smiles": "CCC(=O)N(C)CCc1cc(Br)c(OCCCNC(=O)Cc2ccc(O)cc2)c(I)c1", "inhibition": "> 50"}
{"smiles": "CCC(=O)N(C)CCc1ccc(OCCCN(C)C(=O)Cc2ccc(O)cc2)c(Br)c1", "inhibition": "> 50"}
{"smiles": "COc1c(Br)cc(CC(O)C(=O)NCCc2ccc(O)c(Br)c2)cc1Br", "note": "(centres undefined)", "inhibition": "> 50"}
{"test_system": "Yersinia pseudotuberculosis", "test": "Toxicity against wild-type Yersinia pseudotuberculosis at 60 uM measured after 15 hrs by MTT assay", "type": "organism-based", "details": "in vivo", "outline": "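Wild-type Y. pseudotuberculosis grown at room temperature in 2×YT with test agent at 60 μM, kanamycin at 50 μg/mL, or DMSO. MTT added after 15 h; absorbance at 570 nm used as the metabolic activity read-out.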"}
{"smiles": "CCC(=O)N(C)CCc1ccc(OCCCNC(=O)Cc2ccc(O)cc2)c(Br)c1", "Activity": "Non-Toxic"}
{"smiles": "CCC(=O)N(C)CCc1cc(Br)c(OCCCNC(=O)Cc2ccc(O)cc2)c(I)c1", "Activity": "Non-Toxic"}
{"smiles": "CCC(=O)N(C)CCc1cc(Br)c(OCCCNC(=O)Cc2ccc(O)cc2)c(Br)c1", "Activity": "Non-Toxic"}
{"smiles": "CCC(=O)N(C)CCc1ccc(OCCCN(C)C(=O)Cc2ccc(O)cc2)c(Br)c1", "Activity": "Non-Toxic"}
{"smiles": "CCC(=O)N(C)CCc1ccc(OCCCNC(=O)Cc2ccc(O)cc2)c(I)c1", "Activity": "Non-Toxic"}
{"smiles": "COc1c(Br)cc(CC(O)C(=O)NCCc2ccc(O)c(I)c2)cc1Br", "note": "(centres undefined)", "Activity": "Non-Toxic"}
{"smiles": "COc1c(Br)cc(CC(O)C(=O)NCCc2ccc(O)c(Br)c2)cc1Br", "note": "(centres undefined)", "Activity": "Non-Toxic"}
{"test_system": "Yersinia pseudotuberculosis", "test": "Inhibition of wild-type Yersinia pseudotuberculosis T3SS-mediated YopE secretion at 120 uM after 2 hrs under low calcium medium by SDS-PAGE analysis relative to control", "details": "not given", "units": {"inhibition": "%"}}
{"smiles": "CCC(=O)N(C)CCc1cc(Br)c(OCCCNC(=O)Cc2ccc(O)cc2)c(Br)c1", "inhibition": "> 50"}
{"smiles": "CCC(=O)N(C)CCc1ccc(OCCCNC(=O)Cc2ccc(O)cc2)c(I)c1", "inhibition": "> 50"}
{"test_system": "Yersinia pseudotuberculosis", "test": "Inhibition of wild-type Yersinia pseudotuberculosis T3SS-mediated YopE secretion at 60 uM after 2 hrs under low calcium medium by SDS-PAGE analysis relative to control", "details": "not given", "units": {"inhibition": "%"}}
{"smiles": "CCC(=O)N(C)CCc1ccc(OCCCNC(=O)Cc2ccc(O)cc2)c(Br)c1", "inhibition": "> 50"}
{"smiles": "COc1c(Br)cc(CC(O)C(=O)NCCc2ccc(O)c(I)c2)cc1Br", "note": "(centres undefined)", "inhibition": "> 50"}
{"test_system": "Yersinia pseudotuberculosis", "test": "Inhibition of wild-type Yersinia pseudotuberculosis T3SS-mediated YopE secretion at 71 uM after 2 hrs under low calcium medium by SDS-PAGE analysis relative to control", "details": "not given", "units": {"inhibition": "%"}}
{"smiles": "C/C=C(\\C)[C@H](O)[C@H](C)/C=C(C)/C=C/C/C(C)=C/Cc1nc(OC)c(OC)c(O)c1C", "inhibition": "> 50"}
